Reference: ChEMBL document CHEMBL2163288, “Design and characterization of a selenium-containing inhibitor of activated thrombin-activatable fibrinolysis inhibitor (TAFIa), a zinc-containing metalloprotease” (J Med Chem, 2012)
Active and inactive are the calls of the source. No cut-off for these calls is given here.

Key:
[1] = Inhibition of human carboxypeptidase N using Hip-Lys as substrate incubated for 10 mins prior to substrate addition measured after 30 mins by spectrophotometric analysis
In short: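 Human plasma CPN (50 U/L) preincubated with compound at 37 °C for 10 min, then Hip-Lys (3.2 mM stock) added in 0.1 M Tris-HCl pH 7.6 (±10 μM DTT) for 30 min at 37 °C. Stopped with PIPES/Tween 20 buffer; cyanuric acid colour read at 405 nm; IC50 from sigmoidal inhibition curves.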

Carboxypeptidase B2 [2] = target: T1, Carboxypeptidase B2 (Homo sapiens, UniProt Q96IY4); experiment: Inhibition of human activated TAFI using Hip-Arg as substrate incubated for 10 mins prior to substrate addition measured after 30 mins by spectrophotometric analysis
T1 sequence (Q96IY4 whole entry): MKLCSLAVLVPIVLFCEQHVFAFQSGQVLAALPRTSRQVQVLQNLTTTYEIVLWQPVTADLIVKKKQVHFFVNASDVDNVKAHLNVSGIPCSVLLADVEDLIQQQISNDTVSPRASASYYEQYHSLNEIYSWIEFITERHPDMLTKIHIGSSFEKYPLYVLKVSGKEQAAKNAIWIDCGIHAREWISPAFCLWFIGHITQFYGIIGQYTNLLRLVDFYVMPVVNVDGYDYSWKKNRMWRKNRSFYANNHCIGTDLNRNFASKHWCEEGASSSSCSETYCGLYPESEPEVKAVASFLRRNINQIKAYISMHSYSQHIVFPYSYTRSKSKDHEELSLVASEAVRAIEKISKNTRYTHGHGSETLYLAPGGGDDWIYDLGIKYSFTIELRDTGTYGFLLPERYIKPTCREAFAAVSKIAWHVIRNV
In short: (§1)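 TAFI purified from human plasma, pre-mixed with 300 ng/mL thrombomodulin (25 °C, 3 min), then activated with 3 U/mL thrombin (25 °C, 30 min). 20 U/L TAFIa preincubated with compounds for 10 min at 25 °C. Hip-Arg (3.2 mM stock) in 0.1 M Tris pH 7.6, with or without 10 μM DTT final, for 30 min at 25 °C. Stopped with PIPES/Tween 20, cyanuric acid colour read at A405. IC50 taken from sigmoidal curves.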

Carboxypeptidase B [3] = target: T2, Carboxypeptidase B (Sus scrofa, UniProt P09955); experiment: Inhibition of pig pancreatic carboxypeptidase B using Hip-Arg as substrate incubated for 10 mins prior to substrate addition measured after 30 mins by spectrophotometric analysis in presence of dithiothreitol
T2 sequence (P09955 whole entry): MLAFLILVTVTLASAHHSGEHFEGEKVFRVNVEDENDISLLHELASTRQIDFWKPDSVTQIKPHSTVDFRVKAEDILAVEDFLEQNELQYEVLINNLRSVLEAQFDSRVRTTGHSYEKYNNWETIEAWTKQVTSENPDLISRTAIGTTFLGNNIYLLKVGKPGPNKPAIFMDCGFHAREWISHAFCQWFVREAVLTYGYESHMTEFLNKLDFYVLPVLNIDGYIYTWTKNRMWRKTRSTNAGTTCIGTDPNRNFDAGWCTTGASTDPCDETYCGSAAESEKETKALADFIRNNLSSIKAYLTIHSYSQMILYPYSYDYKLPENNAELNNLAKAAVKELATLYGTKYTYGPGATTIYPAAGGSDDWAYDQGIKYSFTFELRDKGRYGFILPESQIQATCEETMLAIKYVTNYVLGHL
In short: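 Porcine pancreatic CPB at 20 U/L preincubated with compounds for 10 min at 25 °C. Then Hip-Arg (3.2 mM stock) in 0.1 M Tris pH 7.6 with 10 μM DTT final, for 30 min at 25 °C. Stopped with PIPES/Tween 20, cyanuric acid colour, absorbance at 405 nm. IC50 from sigmoidal inhibition curves.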

Carboxypeptidase B2 [4] = target: T1, Carboxypeptidase B2; experiment: Inhibition of human activated TAFI using Hip-Arg as substrate incubated for 10 mins prior to substrate addition measured after 30 mins by spectrophotometric analysis in presence of dithiothreitol; in short: as §1
[5] = Selectivity ratio of IC50 for pig pancreatic carboxypeptidase B to IC50 for human activated TAFI
[6] = Inhibition of human carboxypeptidase N using Hip-Lys as substrate incubated for 10 mins prior to substrate addition measured after 30 mins by spectrophotometric analysis in presence of dithiothreitol
In short: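 Human plasma carboxypeptidase N at 50 U/L preincubated with compounds for 10 min at 37 °C. Then Hip-Lys (3.2 mM stock) in 0.1 M Tris pH 7.6 buffer with DTT, for 30 min at 37 °C. Stopped with PIPES/Tween 20, cyanuric acid colour, A405. IC50 from sigmoidal inhibition curves.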

Carboxypeptidase B [7] = target: T2, Carboxypeptidase B; experiment: Inhibition of pig pancreatic carboxypeptidase B using Hip-Arg as substrate incubated for 10 mins prior to substrate addition measured after 30 mins by spectrophotometric analysis
Homo sapiens = species: Homo sapiens; experiment: Selectivity ratio of IC50 for human carboxypeptidase N to IC50 for human activated TAFI
[8] = target: T3, Carboxypeptidase B2 (Homo sapiens) (UniProt Q96IY4); experiment: Inhibition of human activated TAFI using Hip-Arg as substrate at 10 uM incubated for 10 mins prior to substrate addition measured after 30 mins by spectrophotometric analysis
T3 sequence (whole entry): T1 sequence (Q96IY4 whole entry)
In short: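 Plasma-purified human TAFI activated with thrombomodulin (25 °C, 3 min), then thrombin (25 °C, 30 min). TAFIa (20 U/L) preincubated with compound at 25 °C for 10 min. Hip-Arg substrate (3.2 mM stock) added in 0.1 M Tris-HCl pH 7.6 with or without 10 μM DTT, 30 min at 25 °C. Stopped with PIPES/Tween 20; cyanuric acid colour read at 405 nm; IC50 from sigmoidal curves.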

| Ratio IC50 (Homo sapiens) | inhibition [8] | SMILES | IC50 [1] | IC50 (Carboxypeptidase B2 [2]) | IC50 (Carboxypeptidase B [3]) | IC50 (Carboxypeptidase B2 [4]) | Ratio IC50 [5] | IC50 [6] | IC50 (Carboxypeptidase B [7]) |
| --- | --- | --- | --- | --- | --- | --- | --- | --- | --- |
| – | – | NCCCCCC(CS)C(=O)O (stereo not given) | 1.4 µM | 0.034 µM | – | – | – | – | – |
| – | – | Nc1ncc(CC(C[Se][Se]CC(Cc2cnc(N)c(Cl)c2)C(=O)O)C(=O)O)cc1Cl (stereo not given) | > 3800 µM | 3.3 µM | 0.0015 µM | 0.025 nM | 3 | > 3800 µM | 370 µM |
| – | – | CC(C)[C@H](NC(=O)CCc1ccccc1)P(=O)(O)C[C@@H](CCCCCN)C(=O)O | 6.7 µM | 0.0055 µM | – | – | – | – | 0.0049 µM |
| – | – | CCOC(=O)C(CCCCCN)CSC(C)=O (stereo not given) | > 3800 µM | 310 µM | – | – | – | – | 19 µM |
| – | – | CCOC(=O)C(CCCCCN)C[Se]C(=O)CC (stereo not given) | 14 µM | 1.4 µM | 0.033 µM | 30 nM | – | 0.16 µM | 910 µM |
| – | – | NCCCCCC(C[Se]C(=O)CCc1ccccc1)C(=O)O (stereo not given) | 1.7 µM | 2 µM | 0.0032 µM | 5.3 nM | – | 0.014 µM | 1.4 µM |
| – | – | NCCCCCC(C[Se]C(=O)CCCc1ccccc1)C(=O)O (stereo not given) | 6 µM | 1.6 µM | 0.0032 µM | 4.1 nM | – | 0.016 µM | 1.5 µM |
| 40 | – | CC(=O)SCC(CCCCCN)C(=O)O (stereo not given) | 160 µM | 3.8 µM | – | – | – | – | 1.4 µM |
| – | – | CCC(=O)[Se]CC(CCCCCN)C(=O)O (stereo not given) | 2 µM | 0.76 µM | 0.0011 µM | 1.1 nM | – | 0.018 µM | 1.9 µM |
| 0.4 | – | CCOC(=O)C(CS)CCCCCN (stereo not given) | 25 µM | 62 µM | – | – | – | – | 260 µM |
| – | inactive | O[C@@H](CS)[C@@H](O)CS | – | – | – | – | – | – | – |
| – | – | NCCCCCC(C[Se][Se]CC(CCCCCN)C(=O)O)C(=O)O (stereo not given) | > 3800 µM | > 3800 µM | 0.0011 µM | 2 nM | – | 0.0086 µM | 110 µM |
| – | – | CCOC(=O)C(C[Se]C(=O)CC)Cc1cnc(N)c(Cl)c1 (stereo not given) | > 3800 µM | > 3800 µM | 130 µM | 2600 nM | 3 | > 3800 µM | > 3800 µM |
| – | – | CCOC(=O)C(C[Se]C(=O)CC)Cc1ccc(N)nc1 (stereo not given) | 15 µM | 180 µM | 2.5 µM | 890 nM | 3 | 1.7 µM | > 3800 µM |
| – | – | Nc1ccc(CC(C[Se][Se]CC(Cc2ccc(N)nc2)C(=O)O)C(=O)O)cn1 (stereo not given) | 4.2 µM | 0.2 µM | 0.00019 µM | 0.0022 nM | 3 | 0.00029 µM | 0.28 µM |
